Measurements gathered from unrelated publications.
Compare with care: the assays were run in different laboratories.
Dihydroorotate dehydrogenase (quinone), mitochondrial: Dihydroorotate dehydrogenase (quinone), mitochondrial (Rattus norvegicus, UniProt Q63707)
CYP2D6: Cytochrome P450 2D6 (CYP2D6, Homo sapiens, UniProt P10635)

Compound	target	test	test system	conditions	quantity	value
Cn1nc2c(=O)n(C3CC3)ccc2c1[C@](O)(c1cnc(C(F)(F)F)c(Cl)c1)C(F)(F)F	Dihydroorotate dehydrogenase (quinone), mitochondrial	enzyme activity, inhibitor, absorbance			IC50	16 µM
Cc1ccc(C(=O)Nc2ccc(CN3CCN(C)CC3)c(C(F)(F)F)c2)cc1C#Cc1cnc2cccnn12	Calmodulin-domain protein kinase 1, putative (Cryptosporidium parvum, UniProt A3FQ16)	enzyme activity, inhibitor			IC50	> 1 µM
O=C1CCC(=O)N1Cc1cc2nccc(-c3cc(Cl)cc4c3N([C@@H]3CNC5(CCC5)C3)CCC4)c2s1	Ubiquitin carboxyl-terminal hydrolase 7 (USP7, Homo sapiens, UniProt Q93009)	binding, SPR			Kd	0.0001 µM
C=C(F)C(=O)N1CCN(c2nc(OC[C@@H]3CCCN3C)nc3c2CCN(c2cccc4cccc(Cl)c24)C3)C[C@@H]1CC#N	CYP2D6	enzyme activity, inhibitor	human, liver microsomes		Ki	26.4 µM
Cc1ccc2[nH]c(=O)c(CNC3CCCCC3)cc2c1	Alpha-1B adrenergic receptor (ADRA1B, Homo sapiens, UniProt P35368)	ligand displacement in cells			Ki	0.155 µM
CCNC(=O)/C=C/c1cccc(Br)c1	Sodium-dependent neutral amino acid transporter B(0)AT1 (SLC6A19, Homo sapiens, UniProt Q695T7)	transporter uptake, inhibitor, radiometric			IC50	0.84 µM
Cc1nn(CCc2ccccc2)c2ncc(C(=O)NCc3cccnc3)c(Cl)c12	Prolyl endopeptidase (PREP, Homo sapiens, UniProt P48147)	enzyme activity, inhibitor, fluorescence			IC50	14 µM
Cn1nc2c(=O)n(C3CC3)ncc2c1[C@](O)(c1cnc(C(F)(F)F)c(Cl)c1)C(F)(F)F	Dihydroorotate dehydrogenase (quinone), mitochondrial	enzyme activity, inhibitor, absorbance			IC50	> 30 µM
COc1cc(O)c2c(c1)C(=O)c1cc(C)cc(O)c1C2=O	CYP2D6	enzyme activity, inhibitor	human, liver microsomes	pH 7.4	Ki	8.66 µM
Cn1nc2c(=O)n(C3CC3)ncc2c1[C@](N)(c1ccc(C(F)(F)F)c(Cl)c1)C1CC1	Dihydroorotate dehydrogenase (quinone), mitochondrial	enzyme activity, inhibitor, absorbance			IC50	6.2 µM
C[C@@H]1CN(c2ccc(-c3cc(C(=O)NCCCNC(=O)/C=C/c4[nH]cc(C(=O)N[C@@H](CC(N)=O)c5ccc(F)c(Cl)c5)c4-c4ccc(Cl)cc4F)ccc3F)cc2NC(=O)c2c[nH]c(=O)cc2C(F)(F)F)C[C@H](C)N1C	DDB1- and CUL4-associated factor 1 (DCAF1, Homo sapiens, UniProt Q9Y4B6)	binding, SPR			Kd	0.0152 µM
Nc1ccccc1NC(=O)c1ccc(CNc2ccc(NC3=C(Cl)C(=O)c4cccnc4C3=O)cc2)cc1	Histone deacetylase 3 (HDAC3, Homo sapiens, UniProt O15379)	enzyme activity, inhibitor			IC50	0.716 µM
